Published values pooled from the literature.
Protocols differ between the studies behind these lines.
Target: Inhibitor of nuclear factor kappa-B kinase subunit alpha (CHUK, Homo sapiens, UniProt O15111)
Residues used in one study (O15111 1-745): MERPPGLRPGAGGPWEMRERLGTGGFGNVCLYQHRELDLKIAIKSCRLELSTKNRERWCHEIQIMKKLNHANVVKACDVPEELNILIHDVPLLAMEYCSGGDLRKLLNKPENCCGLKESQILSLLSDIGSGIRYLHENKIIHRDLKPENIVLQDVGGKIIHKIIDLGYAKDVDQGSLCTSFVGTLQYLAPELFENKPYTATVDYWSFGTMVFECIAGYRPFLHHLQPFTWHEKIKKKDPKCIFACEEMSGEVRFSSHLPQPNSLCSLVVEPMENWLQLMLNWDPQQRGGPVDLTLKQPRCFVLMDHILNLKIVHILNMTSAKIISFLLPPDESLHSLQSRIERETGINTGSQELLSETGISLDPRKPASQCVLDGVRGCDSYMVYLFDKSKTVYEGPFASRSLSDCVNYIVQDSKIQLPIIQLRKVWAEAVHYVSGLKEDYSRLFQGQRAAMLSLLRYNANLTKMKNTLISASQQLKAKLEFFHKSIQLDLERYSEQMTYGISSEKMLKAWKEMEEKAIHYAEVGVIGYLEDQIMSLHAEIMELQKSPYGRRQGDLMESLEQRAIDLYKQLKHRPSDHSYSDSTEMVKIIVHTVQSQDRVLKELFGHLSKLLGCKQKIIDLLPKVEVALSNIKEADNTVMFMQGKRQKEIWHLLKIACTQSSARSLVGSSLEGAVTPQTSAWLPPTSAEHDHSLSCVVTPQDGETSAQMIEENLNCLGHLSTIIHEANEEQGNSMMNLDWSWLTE

The remaining binding of `COc1cc(-c2cn(C3CCc4ccccc4N(CC(F)(F)F)C3=O)nn2)ccc1-n1ccc(C)n1` (stereo not shown) is reported as 98% (cell-free assay; competition with immobilised ligand; 1 µM).
With `O=C(NCCCN1CCOCC1)c1ccc(Nc2nccc(-c3cc4ccccc4s3)n2)cc1` the remaining binding was 12% (binding; competition with immobilised ligand; 1 µM).
The remaining binding of `O=C(Nc1c[nH]nc1C(=O)NC1CCNCC1)c1cc(F)cc(F)c1` is reported as 100% (binding; competition with immobilised ligand; 1 µM).
For `CS(=O)(=O)c1cc(C2(NC(=O)c3cncc4c3cnn4-c3ccc(F)cc3)CC2)ccn1`, the remaining binding was 100% (cell-free assay; competition with immobilised ligand; 1 µM).
The remaining binding of `CN(C)c1ncc(F)c(-c2cnn3ncccc23)n1` is reported as 70% (binding; 1 µM).
`C[C@@H]1CN(c2ccc3ncc(-c4ccc5[nH]nc(C6CC6)c5c4)n3n2)C[C@H](C)O1` gave a remaining binding of 86% (binding; competition with immobilised ligand; 50 nM).
`FC(F)(F)Oc1cccc(-c2cnc3ccc(-c4ccncc4)nn23)c1` gave a remaining binding of 39% (cell-free assay; competition with immobilised ligand; 5 µM).
`c1cncc(-c2cccc(Nc3nccc(NC4CCCCC4)n3)c2)c1` has a remaining binding of 87% (binding; competition with immobilised ligand; 10 µM).
`Cn1cc(Cl)c2c(Oc3c(F)cc(Nc4cc(Cl)nc(N)n4)cc3F)ccnc21` gave a remaining binding of 85% (cell-free assay; competition with immobilised ligand; 0.1 µM).
`CCN1CCN(Cc2ccc(C(=O)Nc3ccc(C)c(Oc4ccc5c(c4)CC(=O)N5)c3)cc2C(F)(F)F)CC1` has a remaining binding of 74% (binding; competition with immobilised ligand; 1 µM).
For `N[C@@H]1CCN(c2nccc(-c3cnn4ncccc34)n2)C1`, the remaining binding was 100% (binding; 1 µM).
`O=C(NC[C@@H]1[C@H]2CN(C(=O)OCc3cc(C(F)(F)F)cc(C(F)(F)F)c3)C[C@@H]12)c1ccc2[nH]nnc2c1` gave a remaining binding of 100% (cell-free assay; competition with immobilised ligand; 1 µM).
The remaining binding of `CC1CCCN1c1nccc(-c2cnn3ncccc23)n1` (stereo not shown) is reported as 86% (binding; 1 µM).
`Cc1cnc(Nc2ccc(C(=O)N3CCC(N4CCCC4)CC3)cc2)nc1-c1cc2ccccc2s1` has a remaining binding of 1.3% (binding; competition with immobilised ligand; 1 µM).
`Nc1ncc2c(n1)-c1c([nH]c3ccc(C#CC4CC4)cc13)CCCC2` gave a remaining binding of 98% (binding; competition with immobilised ligand; 1 µM).
The remaining binding of `COc1cnc(Nc2cccc(S(N)(=O)=O)c2)nc1N1CCN(c2ccccc2)CC1` is reported as 89% (binding; competition with immobilised ligand; 1 µM).
With `Cc1cnn2ncc(-c3ccnc(N(C)C)n3)c2c1` the remaining binding was 69% (binding; 1 µM).
With `O=C(Nc1ccc(Oc2ccc(F)cc2)cc1)N1CCc2ncccc2[C@H]1c1ccc(F)cc1` the remaining binding was 100% (cell-free assay; competition with immobilised ligand; 1 µM).
The remaining binding of `F[C@@H]1CCN(c2nccc(-c3cnn4ncccc34)n2)C1` is reported as 100% (binding; 1 µM).
`C[C@@]1(Cc2ccc(C#N)cc2)C(=O)N(c2cc(Cl)cc(Cl)c2)c2ncc(C(=O)NC3(c4nc(C5CCC5)no4)CC3)n21` gave a remaining binding of 100% (cell-free assay; competition with immobilised ligand; 1 µM).
With `CN(CCCC(F)(F)F)c1nccc(-c2cnn3ncccc23)n1` the remaining binding was 99% (binding; 1 µM).
`Cc1nccc(COC(=O)N2C[C@@H]3[C@@H](CNC(=O)c4ccc5[nH]nnc5c4)[C@@H]3C2)n1` gave a remaining binding of 100% (cell-free assay; competition with immobilised ligand; 1 µM).
For `COc1cnc(Nc2cccc(S(N)(=O)=O)c2)nc1N1CCN(c2ccccc2)C(=O)C1`, the remaining binding was 91% (binding; competition with immobilised ligand; 1 µM).
`C[C@H]1CCN(c2nccc(-c3cnn4ncccc34)n2)C1` has a remaining binding of 62% (binding; 1 µM).
`O=C(c1ccc(Nc2nccc(-c3cc4ccccc4s3)n2)cc1)N1CCC(N2CCCC2)CC1` has a remaining binding of 0.2% (binding; competition with immobilised ligand; 1 µM).
